Measured values reported in ChEMBL document CHEMBL3425405, “Discovery of Small Molecules for Up-Regulating the Translation of Antiamyloidogenic Secretase, a Disintegrin and Metalloproteinase 10 (ADAM10), by Binding to the G-Quadruplex-Forming Sequence in the 5' Untranslated Region (UTR) of Its mRNA” (J Med Chem, 2015).
Activity calls are given as the source filed them. No cut-off for these calls is given here.

Columns and labels:
[1] = Binding affinity to ADAM10 A10-RNA QGRS (unknown origin) by microscale thermophoresis method
[2] = tested on: HeLa; experiment: Binding affinity to ADAM10 A10-RNA QGRS (unknown origin) transfected in human HeLa cells assessed as increase in ADAM10 translation efficiency at 2 uM after 24 hrs by Renilla/firefly dual luciferase reporter assay; type: cell-based
How it was run: (§1)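 HeLa cells transfected with 0.8 μg A10-Wt, A10-Mut or A10-Del plasmid (G-quadruplex motif upstream of Renilla in psiCHECK-2). Screening: 24 h at a single 2 μM concentration. Follow-up: plasmid for 12 h, then 0, 0.5, 1 or 2.5 μM for 24 h. Renilla normalized to firefly, relative to untreated control; mean ± SD of three independent measurements.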

[3] = Binding affinity to 5'-end biotinylated ADAM10 A10-mutant RNA QGRS (unknown origin) by surface plasmon resonance assay method
How it was run: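 SPR with 5′-biotinylated A10-RNA-Wt or A10-RNA-Mut immobilized on a neutravidin chip in running buffer (50 mM Tris-HCl pH 7.5, 100 mM KCl). Ligand serial dilutions in running buffer injected at 20 μL/min for association, then dissociation. Chip regenerated with 50 mM NaOH between runs.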

[4] = tested on: HeLa; experiment: Binding affinity to ADAM10 A10-RNA QGRS (unknown origin) transfected in human HeLa cells assessed as increase in ADAM10 translation efficiency at 2.5 uM after 24 hrs by Renilla/firefly dual luciferase reporter assay; type: cell-based; how it was run: as §1
[5] = tested on: HeLa; experiment: Binding affinity to N-Ras RNA QGRS (unknown origin) transfected in human HeLa cells assessed as increase in ADAM10 translation efficiency at 2.5 uM after 24 hrs by Renilla/firefly dual luciferase reporter assay; type: cell-based
How it was run: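 HeLa cells carrying luciferase reporter plasmids with the N-Ras, Bcl-2 or VEGF 5′-UTR quadruplex (or its mutant) treated with compound up to 2.5 μM for 24 h. Renilla/firefly luciferase activity then measured.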

[6] = tested on: HEK-APP; experiment: Binding affinity to ADAM10 A10-RNA QGRS (unknown origin) transfected in HEK-APP cells assessed as increase in ADAM10 protein expression at 1.5 uM after 48 hrs by Western blotting method; type: cell-based
How it was run: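 HEK-APP cells (DMEM, 10% FBS, 2 mM glutamine, 0.2 mg/mL G418) treated with 0, 0.5, 0.75, 1 or 1.5 μM compound for 48 h. Lysates in Tris/NaCl/EDTA/1% Triton buffer immunoblotted for ADAM10, APP and β-actin; conditioned medium blotted for sAPPα. Signal by densitometry, normalized to β-actin, relative to blank control; mean ± SD, three independent experiments.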

[7] = tested on: HEK293; experiment: Reduction in Abeta40 protein production in APP expressing HEK cells at 1.5 uM after 48 hrs by ELISA method; type: functional, Homo sapiens; parameters: scale not given: the % may be the effect or the level left
How it was run: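 HEK-APP cells treated 48 h with increasing compound concentrations (0.75, 1, 1.5 μM). Secreted Aβ40 in equal amounts of conditioned medium quantified by sandwich ELISA. Values expressed relative to blank control; mean ± SD of three independent experiments.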

Kd [1]: 4.9 µM | Activity [3]: inactive
Structure (SMILES): CCn1c2ccccc2c2cc(/C=C/c3cc(N4CCN(C)CC4)c4ccccc4[n+]3C)ccc21.[I-]
Activity [2]: 138% | Activity [4]: 87.3% | Activity [5]: 20% | Activity [6]: 92.9% | Activity [7]: 40.8%
